Most compounds without a hit are left out; they make up all but 1.9% or so of the library.
CSN inh: blocks human CSN-mediated cullin deneddylation. Q92905. Purified CSN, SCF-Nedd8-OG deneddylation, fluorescence polarization. inhibition, % at 12.5 µM. 360,000 compounds, 0.38% hits. AID 651999;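 active means pattern-corrected inhibition above about 35%, with an unprinted fluorescence ratio check between 0.5 and 1.5, limit read from the data, passing the limit was not always enough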
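Assay system: HEK293T-derived human Csn5 enzyme; quantity: 0.24 nM enzyme; medium: Tris/NaCl/DTT buffer, pH 7.5; also added: substrate SCFSkp2-Nedd8OG, 10 nM; doses: 12.5 µM compound; schedule: 90 min reaction at room temperature; signal: FP; read-out: % inhibition of substrate cleavage by Csn5; benchmarks: substrate-only high control, full reaction low control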
LMPTP block: blocks human LMPTP phosphatase; recombinant LMPTP-A, OMFP fluorogenic substrate, fluorescence intensity; inhibition, % at 20 µM; 360,000 compounds, 0.22% hits; AID 651560; P24666;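 active means compounds that cut the enzyme signal by at least half of the control window in the single-dose screen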
Target sequence (P24666 whole entry, looked up): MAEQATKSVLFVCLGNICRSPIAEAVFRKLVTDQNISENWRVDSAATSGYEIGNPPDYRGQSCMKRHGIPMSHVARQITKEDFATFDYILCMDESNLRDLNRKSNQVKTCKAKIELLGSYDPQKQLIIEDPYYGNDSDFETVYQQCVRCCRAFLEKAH
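Test system: LMPTP-A phosphatase enzyme; input: 0.625 nM LMPTP-A final; reagent: OMFP substrate, 400 µM final; compound dosing: 20 µM single dose, 3% DMSO; incubation: 50 min dark incubation at room temperature; measured by: endpoint fluorescence intensity from OMFP dephosphorylation; measure: % inhibition relative to no-enzyme and uninhibited control wells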
Scp-1 inhibitor: blocks human Scp-1 phosphatase activity; Q9GZU7; Recombinant Scp1, phosphopeptide, malachite green phosphate absorbance; inhibition, % at 20 µM; 340,000 compounds, 0.88% hits; AID 493091;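 active means inhibition above about 50% at 20 µM, limit read from the data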
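Assay system: SCP-1 catalytic fragment, aa 76-261 | Buffer or medium: Tris acetate buffer pH 5.5 with MgCl2 and Tween-20 | Compound: One concentration, 20 µM, with 1.0% DMSO | Also added: Phospho 17-mer peptide substrate | Signal: Absorbance at 630 nm | Incubation: 45 min enzyme reaction at room temperature | Measure: % inhibition of SCP-1 phosphate liberation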
DNMT1 inh: DNMT1 (human) enzyme inhibition; P26358; DNMT1 molecular beacon, Hinp1I cleavage, fluorescence; inhibition (reported as % activation of signal), % at 10 µM; 360,000 compounds, 0.83% hits; in the data active means inhibition above about 50%
SUMO1 PPI mod: modulators of human SUMO1-mediated protein-protein interactions | P63165 | inhibition, % at 20 µM | 360,000 compounds, 0.33% hits | SUMO1 binding to a labelled peptide, TR-FRET, 1 h | AID 602429; in the data active means inhibition above about 37%
STEP block: inhibitors of human striatal-enriched phosphatase STEP; P54829; recombinant STEP, OMFP fluorogenic substrate, fluorescence; inhibition, % at 20 µM; 360,000 compounds, 0.25% hits; AID 588621;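 active means inhibition at 20 µM, scaled per plate between control wells, above about 37%, limit read from the data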
Target sequence (P54829 whole entry, looked up): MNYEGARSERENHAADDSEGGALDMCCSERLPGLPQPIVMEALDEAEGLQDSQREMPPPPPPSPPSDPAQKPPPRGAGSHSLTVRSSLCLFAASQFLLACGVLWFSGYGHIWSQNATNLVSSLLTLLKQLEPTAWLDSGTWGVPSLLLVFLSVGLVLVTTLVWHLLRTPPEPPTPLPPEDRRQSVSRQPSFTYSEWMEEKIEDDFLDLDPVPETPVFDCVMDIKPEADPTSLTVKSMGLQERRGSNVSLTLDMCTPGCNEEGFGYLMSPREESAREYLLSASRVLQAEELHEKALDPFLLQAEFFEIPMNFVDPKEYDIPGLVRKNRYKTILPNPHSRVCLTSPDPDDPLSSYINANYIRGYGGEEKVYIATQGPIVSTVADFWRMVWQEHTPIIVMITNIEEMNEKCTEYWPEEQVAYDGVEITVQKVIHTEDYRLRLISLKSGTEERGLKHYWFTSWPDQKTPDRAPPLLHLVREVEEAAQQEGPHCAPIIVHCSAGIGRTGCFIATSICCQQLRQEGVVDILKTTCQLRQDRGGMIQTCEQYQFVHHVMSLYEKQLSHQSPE
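Measure: Control-normalized % inhibition with plate pattern correction | Test system: STEP phosphatase, cell-free reaction | Medium: pH 6.0 Bis-Tris with DTT and Tween 20 | Technique: Fluorescence, 480/540 nm | Times: Reaction 20 min, ambient temperature | Doses: Single compound dose of 20 µM, 1% DMSO final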
DNMT1 inh conf: confirmation of human DNMT1 inhibitors; shares compounds with DNMT1 inh; DNMT1 molecular beacon HinP1I cleavage, fluorescence; inhibition, % at 10 µM; 2,300 compounds, 8% hits; AID 602385;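 active means average inhibition of at least 30% in the single-concentration confirmation test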
Beacon interf: shows spectral interference in the DNMT1 beacon assay; AID 602387; activation (fluorescence interference), % at 10 µM; shares compounds with DNMT1 inh; DNMT1 molecular beacon spectral interference counterscreen, fluorescence 485/520; 2,300 compounds, 1% hits;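 active means activation of at least 30% at 10 µM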;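 further: DNMT1 catalytic domain with a HinP1I cleavage step and a FAM/dabcyl DNA beacon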
Of the large screens only hits and unclear results are named; the others gave an inactive call (follow-up assays come after a bar, where shown).

Cc1cc(Cl)cc(C)c1OCCCCCn1ccnc1	none
COc1cc2oc(=O)cc(-c3ccc(-c4ccc(OC(F)(F)F)cc4)cc3)c2c(OC)c1OC	DNMT1 inh 61 | DNMT1 inh conf inactive | Beacon interf inactive
COCCOC(=O)c1[nH]c2c(c1C)C(=O)CC(c1ccco1)C2 (stereo not drawn)	Scp-1 inhibitor 83, DNMT1 inh 74 | DNMT1 inh conf inactive | Beacon interf inactive
CCOC(=O)N1CCN(Cc2nc3c(c(=O)[nH]c(=O)n3C)n2Cc2cc(C)ccc2C)CC1	none
COc1ccccc1C#Cc1cnc2c(c1)C(=O)N([C@H](C)CO)C[C@H](C)[C@@H](CN(C)S(=O)(=O)c1cn(C)cn1)O2	DNMT1 inh 100.5 (no result: Scp-1 inhibitor) | DNMT1 inh conf inactive | Beacon interf inactive
CC1=C(C(=O)N(C)C)CC(CC(=O)NCC2CCCCC2)C(=O)N1Cc1ccc(F)cc1 (stereo not drawn)	none (no result: Scp-1 inhibitor)
CCC1CCC(C(=O)NNC(=O)c2cc(-c3ccco3)[nH]n2)CC1 (stereo not drawn)	DNMT1 inh 51 | DNMT1 inh conf inactive | Beacon interf inactive
COc1cc2cc(Oc3ccc4ccc(=O)oc4c3)c(=O)oc2cc1OC1OC(COC(=O)CC(C)(O)CC(=O)O)C(O)C(O)C1O (stereo not drawn)	none
CS(=O)(=O)N(CC(=O)NCc1ccco1)c1ccc(OCc2ccccc2)cc1	none
O=[N+]([O-])c1ccc(N/N=C/c2ccc(O)c(O)c2O)c(S(=O)(=O)N2CCOCC2)c1	LMPTP block 67, DNMT1 inh 62 | DNMT1 inh conf inactive | Beacon interf inactive
O=C(O)CC(NCc1ccco1)C(=O)OCCc1ccccc1 (stereo not drawn)	none
CN(CC(=O)Nc1cccc(F)c1)C(=O)Cn1c(=O)cnc2ccccc21	none
C=CCC(C=C)[N+]1(CC(=O)OC)CCCCC1 (stereo not drawn)	none
O=C(/C=C/c1ccc(Br)o1)NCc1ccccc1	DNMT1 inh 74 | DNMT1 inh conf inactive | Beacon interf inactive
COc1ccc(/C=N/NC(=O)c2ccc(NC(C)=O)cc2)cc1COc1ccc(F)cc1F	DNMT1 inh 77 | DNMT1 inh conf inactive | Beacon interf inactive
COc1ccc(C(CNC(=O)COc2ccccc2C#N)N2CCOCC2)cc1 (stereo not drawn)	DNMT1 inh 104 | DNMT1 inh conf inactive | Beacon interf inactive
C[C@@H]1O[C@@H](O[C@H]2[C@H](Oc3cc(O)c4c(c3)OC(c3ccc(O)cc3)CC4=O)O[C@H](CO)[C@@H](O)[C@@H]2O)[C@H](O)[C@H](O)[C@H]1O (stereo partly drawn)	none
CC(=O)c1ccc(S(=O)(=O)N2CCN(C(=O)c3cccc(S(=O)(=O)N4CC(C)OC(C)C4)c3)CC2)cc1 (stereo not drawn)	none
O=C(COC(=O)CNC(=O)c1cccc(OC(F)F)c1)NCc1ccc2c(c1)OCO2	none
CC(C)N(C(=O)[C@H]1C[C@H](CC(=O)NCCN2CCOCC2)C(=O)N2CCc3c([nH]c4cc(CCC(=O)N(C)C)ccc34)[C@]12C)C(C)C	none
CCCC(=O)Nc1ccc(Cl)c(NC(=S)NC(=O)c2cc3ccccc3o2)c1	DNMT1 inh 55.7 | DNMT1 inh conf inactive | Beacon interf inactive
CN(Cc1ccccc1)S(=O)(=O)c1cccc(C(=O)O)c1	none
COc1ccc(C(CNC(=O)c2ccc(S(=O)(=O)Nc3cccc(C)c3C)cc2)N2CCOCC2)cc1 (stereo not drawn)	DNMT1 inh 95 | DNMT1 inh conf inactive | Beacon interf inactive
CC1(OC(=O)C2CCCC2)C(=O)C=C2C=C(c3ccsc3)N(Cc3ccco3)C=C2C1=O (stereo not drawn)	DNMT1 inh 62 | DNMT1 inh conf inactive | Beacon interf inactive
C/C=C1\C(OC2OC(CO)C(O)C(O)C2O)OC=C(C(=O)OC)C1CC(=O)OCC1C(C)C(OC(=O)CC2C(C(=O)OC)=COC(OC3OC(CO)C(O)C(O)C3O)/C2=C\C)CC1C(CO)CO (stereo not drawn)	none
CC(/C=C/c1ccc(C)o1)=C\C(=O)O	none
C=CCC[C@H](Cc1ccc(F)cc1)C(=O)OC[C@H](Cc1c[nH]c2ccccc12)NC(=O)[C@@H](CC=C)CC(=O)N[C@@H](CO)Cc1ccccc1	DNMT1 inh 69 | DNMT1 inh conf inactive | Beacon interf inactive
COc1ccc(N(C(=O)Cn2nnc(-c3ccc(Cl)cc3)n2)C(C(=O)NCC2CCCO2)c2ccc(C)cc2)cc1 (stereo not drawn)	DNMT1 inh 55 | DNMT1 inh conf inactive | Beacon interf inactive
COc1ccccc1C1=NC(c2ccc(F)cc2)N=C1C (stereo not drawn)	DNMT1 inh 74 | DNMT1 inh conf inactive | Beacon interf inactive
CC(=O)NC1(NC(C)=O)CCN(C)CC1	none
O=C(Cn1nnc(-c2ccccc2NC(=O)c2cccs2)n1)Nc1ccccc1	none
CCc1ccc(NC(=O)CSc2nnc(SCC(=O)Nc3ccc(CC)cc3)n2N)cc1	none
O=C(c1ccc(Cl)cc1)C1CCN(C(=O)c2ccccc2)CC1	DNMT1 inh 89 | DNMT1 inh conf inactive | Beacon interf inactive
CC(=O)Nc1ccc2c(c1)OCCO2	none
C=CCC[C@@H](Cc1ccc(F)cc1)C(=O)O[C@H](CNC(=O)[C@@H](CC=C)CC(=O)N[C@H](CO)Cc1ccccc1)c1ccccc1	DNMT1 inh 83 | DNMT1 inh conf inactive | Beacon interf inactive
CCOc1cc(N2CCOCC2)c(OCC)cc1NC(C)C(=O)N1CCC(C)CC1 (stereo not drawn)	none
CC(NC(=O)c1cccc(S(=O)(=O)N2CCN(Cc3ccccc3)CC2)c1)c1ccc(Cl)cc1 (stereo not drawn)	none
CCC(=O)Nc1cc(C(=O)OCC(=O)c2ccccc2)ccc1C	none
CC(=O)c1ccc(-n2nnnc2SCC(=O)NC2CCCCC2)cc1	DNMT1 inh 68 | DNMT1 inh conf inactive | Beacon interf inactive
Cc1ccc(Cl)cc1NC(=O)COC(=O)C1CCCC1	DNMT1 inh 54.9 | DNMT1 inh conf inactive | Beacon interf inactive
O=C(N/N=C/c1ccc(OC(=O)c2ccc(Br)cc2)cc1)c1ccncc1	DNMT1 inh 57 | DNMT1 inh conf inactive | Beacon interf inactive
O=C(/C=C/c1ccco1)NC(=S)Nc1ccc(O)c(-c2nc3ccccc3s2)c1	DNMT1 inh 67 | DNMT1 inh conf inactive | Beacon interf inactive
CCN(CC)S(=O)(=O)c1cccc(NC(=O)COC(=O)/C=C/c2ccco2)c1	none
Cc1cc(C(=O)NC2Cc3ccccc3C2)c(C)o1	none
CC1CC(C)CN(CCCNC(=O)c2nn(C)c3c2CS(=O)(=O)c2ccccc2-3)C1 (stereo not drawn)	none
Nc1nonc1-n1nnc(C(=O)N/N=C/c2ccccc2F)c1CN1CCc2ccccc21	none
CCOC1=C2[C@@H](CN(S(=O)(=O)c3ccc(C)cc3)[C@H]2c2cccc3ccccc23)[C@H]2C(=O)NC(=O)[C@H]2C1	none (no result: Scp-1 inhibitor)
